# DNA FID counter-1: fluorescent intercalator displacement, NS3 helicase counter-screen; inhibition, % at 7.9 µM; AID 1845; 290,000 compounds, 0.17% hits; DNA fluorescent intercalator displacement, fluorescence;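 also: 0% = vehicle and 100% = reference compound; higher means more ethidium bromide displaced from hairpin DNA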
# ZTA DNA inh: blocks Epstein-Barr virus ZTA, an EBNA-1 counter-screen; 320,000 compounds, 0.15% hits; inhibition, % at 11 µM; AID 2234; ZTA-DNA binding, fluorescence polarization; in the data active = inhibition above about 33%
# Target sequence (P03206 whole entry, looked up): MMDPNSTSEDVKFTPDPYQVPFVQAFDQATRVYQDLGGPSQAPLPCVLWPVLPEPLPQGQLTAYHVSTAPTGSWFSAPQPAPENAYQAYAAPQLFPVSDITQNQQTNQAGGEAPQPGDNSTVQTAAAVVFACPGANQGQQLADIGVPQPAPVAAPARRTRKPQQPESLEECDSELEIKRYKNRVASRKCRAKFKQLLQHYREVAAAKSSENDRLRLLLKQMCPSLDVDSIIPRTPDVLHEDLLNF
# EBNA-1 inhibitor: blocks EBNA-1 binding to DNA; EBNA-1 DNA binding, fluorescence polarization; inhibition, % at 14.8 µM; 300,000 compounds, 0.34% hits; AID 1950; in the data active = inhibition above about 28%
# GPR7 antag: blocks human GPR7 receptor signaling | P48145 | GPR7-expressing cells, fluorescence antagonist assay | inhibition, % at 4.4 µM | 290,000 compounds, 1.1% hits | AID 1861; in the data active = inhibition above about 16%, passing the limit was not always enough;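 also: cells stimulated with the agonist NPW; 0% = agonist with vehicle and 100% = vehicle without agonist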
# Target sequence (P48145 whole entry, looked up): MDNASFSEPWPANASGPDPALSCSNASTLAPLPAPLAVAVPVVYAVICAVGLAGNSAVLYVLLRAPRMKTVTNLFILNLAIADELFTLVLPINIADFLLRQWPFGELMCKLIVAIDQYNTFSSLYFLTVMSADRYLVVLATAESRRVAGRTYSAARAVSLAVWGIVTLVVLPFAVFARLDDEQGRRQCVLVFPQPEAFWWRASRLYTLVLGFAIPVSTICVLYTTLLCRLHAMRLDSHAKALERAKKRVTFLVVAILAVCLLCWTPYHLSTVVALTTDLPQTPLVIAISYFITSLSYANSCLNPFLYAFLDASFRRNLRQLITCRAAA
# HCV NS3 hel inh: blocks Hepatitis C virus NS3 helicase unwinding | 290,000 compounds, 0.56% hits | inhibition, % at 10.9 µM | NS3 helicase DNA unwinding, Cy5 molecular beacon fluorescence;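 active = inhibition above the mean of all tested compounds plus 3 SD, set per campaign, cut at about 35% in these data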;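 also: 0% = DMSO wells and 100% = thioflavine S control wells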
#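 System: HCV NS3 helicase fragment; control set: DMSO and thioflavine S; technique: Cy5 fluorescence at 0 and 60 min, beacon hairpin quenching; reagent: beacon DNA duplex substrate plus ATP; replicates: singlicate; schedule: 1 h reaction at 25 °C, ATP-initiated; medium: MOPS buffer pH 6.5 with MgCl2, DTT, Tween20, BSA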
# NS3 hel confirm: HCV NS3 helicase inhibition, confirmation assay; shares compounds with HCV NS3 hel inh; 1,600 compounds, 31% hits; AID 1943; inhibition, % at 10.9 µM; NS3 helicase DNA unwinding, Cy5 molecular beacon fluorescence;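 active = inhibition above the mean of all tested compounds plus 3 SD, cutoff set per campaign, cut at about 36% in these data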
# DNA FID counter-2: intercalator displacement, NS3 helicase counter-screen | shares compounds with HCV NS3 hel inh | DNA fluorescent intercalator displacement, fluorescence | inhibition, % at 7.9 µM | 1,600 compounds, 4% hits | AID 1945;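 also: 0% = vehicle and 100% = reference compound; higher means more displacement of ethidium bromide from the DNA hairpin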
# DNA FID DR: displaces fluorescent intercalator from DNA, HCV helicase counter-screen. shares compounds with HCV NS3 hel inh. fluorescent intercalator displacement from DNA, fluorescence. IC50, µM. 120 tested, under 10 active; call rule not given here
# The depositor's hits bear a star; . = no result shown. Rows were chosen to be rich in hits. Some 2% of all compounds tested hit in one or more screens of this group. Rule as the data show it, unless noted: active = inhibition above about 37%; inactive = the rest.
SMILES,DNA FID counter-1,ZTA DNA inh,EBNA-1 inhibitor,GPR7 antag,HCV NS3 hel inh,NS3 hel confirm,DNA FID counter-2,others
S=C(NCCc1ccccc1)Nc1ccc(Cl)cc1,-1,-10,-2,-12,2,.,.,
Cc1ccc(NC(=O)NC2CCCCC2)cc1Cl,-6,8,12,-3,-13,.,.,
CCOc1ccc(N=C2NN=C(c3cc(C)n(CC4CCCO4)c3C)CS2)cc1 (stereo unspecified),-11,9,2,-5,41*,17,12,
Cc1ccc(C(CCN(Cc2ccccc2)C(=O)c2ccco2)c2ccco2)cc1 (stereo unspecified),-53,-1,4,4,54*,55*,-30,DNA FID DR=>79
CC(=O)Nc1ccc(NC(=O)CC2Nc3cccc4cccc(c34)NC2=O)cc1 (stereo unspecified),-20,5,7,5,46*,-1,2,
C=CCOc1cccc(/C=N/NC(=O)CC(=O)NC2CCCCC2)c1,-31,12,2,-16,-2,.,.,
Cc1cc(C)c(NC(=O)CN2C(=O)NC3(CCCc4ccccc43)C2=O)c(Cl)c1 (stereo unspecified),.,-5,2,.,.,.,.,
CC[C@H]1OC(=O)[C@H](C)[C@@H](O[C@H]2C[C@@](C)(OC)[C@@H](O)[C@H](C)O2)[C@H](C)[C@@H](O[C@@H]2O[C@H](C)C[C@H](N(C)C)[C@H]2O)[C@](C)(O)C[C@@H](C)C(=O)[C@H](C)[C@@H](O)[C@]1(C)O,-14,2,11,-6,47*,75*,-25,
O=C1NC(c2ccccc2)CCO1 (stereo unspecified),-15,8,7,-13,56*,-10,13,
COc1ccc([N+](=O)[O-])cc1NCc1cccc([N+](=O)[O-])c1,9,11,3,5,41*,-6,23,
Cc1noc(C)c1S(=O)(=O)N(CC(=O)NCCc1ccccc1)c1ccc(C(C)C)cc1,-30,4,7,-3,37*,-9,-27,
CC1CC(=O)c2c(cc3c(-c4c(O)cc(O)c5c(O)c6c(cc45)OC(C)CC6=O)c(O)cc(O)c3c2O)O1 (stereo unspecified),28,12,20,2,98*,123*,72*,
COc1cccc(C(N)=O)c1OC(=O)Cc1ccccc1F,-3,-3,-8,1,40*,2,13,
c1nc2sc3c(c2c2nnnn12)CCC3,-1,3,3,-5,-3,.,.,
Cc1ccc(CN2CCC(CNC(=O)Nc3ccccc3F)CC2)cc1,6,-7,-10,-5,-8,.,.,
Cc1cc(OCc2nnc(SC(C)C(=O)O)n2-c2ccccc2)ccc1Cl (stereo unspecified),-33,-8,-6,2,53*,40*,-27,
O=C1CSC(=S)N1/N=C/c1ccc(Cl)c([N+](=O)[O-])c1,-2,4,6,2,44*,51*,8,
CN(C)c1ccc(O)c2c1CC1CC3[C@@H](N(C)C)C(=O)C(C(N)=O)=C(O)[C@]3(O)C(=O)C1=C2O (stereo partly specified),-10,-11,6,0,39*,36*,16,DNA FID DR=>79
Cc1ccc2c(cnn2C(=O)CCC(=O)NCc2cccc(Cl)c2)c1,-12,-11,-6,0,12,.,.,
Cc1ccc(C2=NC(=O)/C(=C/c3cc(O)c(O)c(Br)c3)S2)cc1,-6,.,.,-10,53*,-17,6,
COc1cc(/C=N/NC(=O)c2nc(-c3ccccc3)n(-c3ccccc3)n2)ccc1O,-32,-3,7,-1,-8,.,.,
O=C(Nc1cccc(C(F)(F)F)c1)c1cc[n+]([O-])cc1,-2,-3,-5,3,-2,.,.,
C/C(=C\C(=O)c1ccc(Br)cc1)Nc1cccc(Cl)c1,-2,4,6,-6,6,.,.,
COc1ccc(C(=O)O)cc1NC(=S)NC(=O)/C=C/c1ccc(C(C)C)cc1,-11,12,-4,-9,43*,58*,16,
O=c1cc(O)nc(SCc2ccccc2)n1-c1ccc(F)cc1,-24,-1,2,0,59*,-2,-22,
SMILES,DNA FID counter-1,ZTA DNA inh,EBNA-1 inhibitor,GPR7 antag,HCV NS3 hel inh,NS3 hel confirm,DNA FID counter-2,others
O=C(O)CN1C(=O)/C(=C\c2ccccc2OCc2ccc(Cl)cc2Cl)SC1=S,13,26,24,-9,47*,66*,32,
Cc1ccc(C(C)C)c(OCC(=O)N/N=C/c2cccn2C)c1,-10,-11,4,-6,-6,.,.,
CCC(NC(=O)c1cc(COc2cncc(Cl)c2)on1)c1ccncc1 (stereo unspecified),-27,-2,-2,9,8,.,.,
Cc1cc(C)c(NC(=O)Cn2nnc(C(=O)Nc3ccc(F)cc3F)c2N)c(C)c1,-6,-21,-3,-2,-3,.,.,
CC(=O)N(Cc1ccco1)C1(C(=O)NC2CCCCC2)CCCCC1,-22,15,7,16,3,.,.,
COc1ccc(CNC(=O)C2CCN(c3nnc(N4CCCC4=O)s3)CC2)cc1,-26,0,5,-5,-13,.,.,
COc1ccc(/C=C/C(=O)NCc2cccnc2)cc1,-1,1,-2,-1,-2,.,.,
CCCCN1C2=NC(c3ccccc3)CN2c2ccccc21 (stereo unspecified),.,2,-6,.,.,.,.,
CNc1ccc(Br)cc(C(=O)/C=C/c2ccc(Cl)cc2Cl)c1=O,-11,6,-7,-1,38*,74*,14,DNA FID DR=>79
CCCN(CC#CC(O)(c1ccccc1)c1cccnc1)CCC (stereo unspecified),-2,10,6,0,45*,-10,4,
O=C(CN1Cc2ccccc2C1=O)Nc1ccc2c(c1)OCCO2,-5,-4,9,2,19,.,.,
O=C(O)c1ccc(-n2nc(C(F)(F)F)c3c2-c2ccoc2CC3)cc1,-22,-8,-11,-5,37*,51*,-14,
CN(Cc1ccccc1)C(=O)c1ccccc1Br,-7,-3,2,-13,-9,.,.,
O=C(Nc1ccccc1C(=O)NC(Cc1c[nH]c2ccccc12)C(=O)O)c1ccccc1 (stereo unspecified),-24,-15,-1,-14,40*,42*,-36,
Clc1ccc(C2Nc3cccc4cccc(c34)N2)cc1Cl,0,-18,-20,12,59*,-22,25,
CN(CCC#N)C(=O)COC(=O)c1c2c(nc3ccccc13)/C(=C/c1ccco1)CC2,-12,-2,11,-9,77*,-1,3,
O=C(CN1C(=O)NC(c2ccccc2)(c2ccccc2)C1=O)NCc1cccs1,.,-18,.,.,.,.,.,
CCOC(=O)c1sc2nc3c(SCC(=O)O)cc(C(=O)c4cc(F)ccc4O)cn3c(=O)c2c1C,-10,10,4,-6,36*,52*,65*,
CCCCCCOc1ccc(C(=O)O)cc1C#N,-25,0,14,-3,38*,16,-8,
Cc1sc2nc3c(SC(C)C(=O)O)cc(C(=O)c4ccccc4O)cn3c(=O)c2c1C (stereo unspecified),-21,22,15,9,45*,70*,56*,

# High-throughput results: PubChem, The Scripps Research Institute Molecular Screening Center
